Measured values as given in ChEMBL document CHEMBL4477235, “Evolution of a Novel, Orally Bioavailable Series of PI3Kδ Inhibitors from an Inhaled Lead for the Treatment of Respiratory Disease” (J Med Chem, 2016).
Active and inactive are the calls of the source. The calls are words filed in the database; no cut-off is given here.

Tests used:
[1] = organism: Homo sapiens; assay: Selectivity ratio of IC50 for PI3Kalpha (unknown origin) to IC50 for PI3Kdelta (unknown origin)
Summary of the method: (§1)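 Ratio of each isoform's HTRF IC50 to the PI3Kδ HTRF IC50. Enzymes were preincubated 15 min with 4-fold compound dilutions in HEPES pH 7.0, MgCl2, DTT buffer. […] PIP2 was 5 µM for δ and 8 µM for α/β/γ. 60 min reaction, then EDTA quench with GRP-1 PH domain/APC/Eu detection. Four-parameter fit.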

[2] = organism: Homo sapiens; assay: Selectivity ratio of IC50 for PI3Kgamma (unknown origin) to IC50 for PI3Kdelta (unknown origin); summary of the method: as §1
[3] = Clearance in rat liver microsomes at 0.5 uM measured up to 30 mins by LC-MS/MS analysis; assay type: ADME, Microsome; conditions: 0.5 h
Summary of the method: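 Rat liver microsomes (0.5 mg protein/mL) prewarmed 10 min at 37 °C, started with NADPH regeneration system. Final compound 0.5 μM. Sampled at 0, 3, 6, 12 and 30 min into acetonitrile with internal standard. Peak area ratios by LC–MS/MS fitted to log-linear decline. Clearance scaled by protein concentration, incubation volume and 52.5 mg microsomal protein/g liver.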

[4] = AUC(infinity) in Sprague-Dawley rat at 3 mg/kg, po measured up to 7 hrs by LC-MS/MS analysis; assay type: ADME, organism-based; design: dose 3 mg/kg, time infinity, route oral; conditions: in vivo, 7 h
Summary of the method: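 Male Sprague Dawley rats (n = 2/route), oral dose in DMSO/PEG200/water (5:45:50 v/v/v) at 6 mL/kg. Serial tail-vein bleeds over 0–7 h. Parent compound quantified by LC–MS/MS. Parameters from noncompartmental analysis.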

[5] = test system: Rattus norvegicus; assay: Anti-inflammatory activity in Brown Norway rat acute OVA model of TH2-driven lung inflammation assessed as protection against eosinophil recruitment in bronchoalveolar lavage fluid at 3 mg/kg, po pretreated for 30 mins followed by OVA challenge by DAPI staining based flow cytometry; assay type: functional, organism-based
Summary of the method: (§2)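 Male Brown Norway rats (250–300 g) sensitized i.p. with 10 μg OVA plus 20 mg Al(OH)₃ on days 1 and 7. Oral compound given 30 min before intratracheal OVA challenge on day 21 or 28, under isoflurane. BAL taken 48 h post-challenge. Leucocytes counted by flow cytometry, gated on FSC/SSC, with DAPI+ dead cells excluded.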

[6] = test system: Rattus norvegicus; assay: Anti-inflammatory activity in Brown Norway rat acute OVA model of TH2-driven lung inflammation assessed as protection against eosinophil recruitment in bronchoalveolar lavage fluid at 9 mg/kg, po pretreated for 30 mins followed by OVA challenge by DAPI staining based flow cytometry; assay type: functional, organism-based; summary of the method: as §2
[7] = Half life in Brown Norway rat acute OVA model of TH2-driven lung inflammation at 3 mg/kg, po pretreated for 30 mins followed by OVA challenge; assay type: ADME, organism-based; conditions: in vivo
[8] = biological target: Aurora kinase A (Homo sapiens, UniProt O14965); assay: Inhibition of Aurora A (unknown origin)
Sequence of Aurora kinase A (O14965 whole entry): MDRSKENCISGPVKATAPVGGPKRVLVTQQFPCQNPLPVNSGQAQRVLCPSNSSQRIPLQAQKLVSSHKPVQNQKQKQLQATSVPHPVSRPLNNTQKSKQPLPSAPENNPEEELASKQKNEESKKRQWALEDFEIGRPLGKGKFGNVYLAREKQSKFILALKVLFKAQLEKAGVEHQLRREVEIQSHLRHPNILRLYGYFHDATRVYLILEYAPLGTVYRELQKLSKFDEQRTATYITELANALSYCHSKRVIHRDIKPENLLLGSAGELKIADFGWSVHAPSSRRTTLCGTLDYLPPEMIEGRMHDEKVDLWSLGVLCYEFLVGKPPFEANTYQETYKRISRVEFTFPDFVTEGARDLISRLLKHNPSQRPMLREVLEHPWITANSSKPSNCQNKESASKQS

[9] = biological target: Glycogen synthase kinase-3 beta (Homo sapiens, UniProt P49841); assay: Inhibition of GSK3beta (unknown origin)
Sequence of Glycogen synthase kinase-3 beta (P49841 whole entry): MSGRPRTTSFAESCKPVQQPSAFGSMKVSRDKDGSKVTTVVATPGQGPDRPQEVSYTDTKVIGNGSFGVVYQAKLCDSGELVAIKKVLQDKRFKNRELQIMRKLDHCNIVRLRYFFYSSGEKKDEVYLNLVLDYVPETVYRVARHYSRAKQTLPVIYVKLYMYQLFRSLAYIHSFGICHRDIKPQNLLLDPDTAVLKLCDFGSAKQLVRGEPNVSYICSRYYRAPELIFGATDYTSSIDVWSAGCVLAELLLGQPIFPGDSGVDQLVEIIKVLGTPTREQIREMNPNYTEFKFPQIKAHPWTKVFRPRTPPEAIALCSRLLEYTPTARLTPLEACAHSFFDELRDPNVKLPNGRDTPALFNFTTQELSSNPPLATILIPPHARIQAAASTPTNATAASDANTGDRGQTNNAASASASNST

[10] = biological target: Tyrosine-protein kinase ITK/TSK (Homo sapiens, UniProt Q08881); assay: Inhibition of ITK (unknown origin)
[11] = biological target: Tyrosine-protein kinase JAK2 (Homo sapiens, UniProt O60674); assay: Inhibition of JAK2 (unknown origin)
[12] = biological target: Tyrosine-protein kinase JAK3 (Homo sapiens, UniProt P52333); assay: Inhibition of JAK3 (unknown origin)
Sequence of Tyrosine-protein kinase JAK3 (P52333 whole entry): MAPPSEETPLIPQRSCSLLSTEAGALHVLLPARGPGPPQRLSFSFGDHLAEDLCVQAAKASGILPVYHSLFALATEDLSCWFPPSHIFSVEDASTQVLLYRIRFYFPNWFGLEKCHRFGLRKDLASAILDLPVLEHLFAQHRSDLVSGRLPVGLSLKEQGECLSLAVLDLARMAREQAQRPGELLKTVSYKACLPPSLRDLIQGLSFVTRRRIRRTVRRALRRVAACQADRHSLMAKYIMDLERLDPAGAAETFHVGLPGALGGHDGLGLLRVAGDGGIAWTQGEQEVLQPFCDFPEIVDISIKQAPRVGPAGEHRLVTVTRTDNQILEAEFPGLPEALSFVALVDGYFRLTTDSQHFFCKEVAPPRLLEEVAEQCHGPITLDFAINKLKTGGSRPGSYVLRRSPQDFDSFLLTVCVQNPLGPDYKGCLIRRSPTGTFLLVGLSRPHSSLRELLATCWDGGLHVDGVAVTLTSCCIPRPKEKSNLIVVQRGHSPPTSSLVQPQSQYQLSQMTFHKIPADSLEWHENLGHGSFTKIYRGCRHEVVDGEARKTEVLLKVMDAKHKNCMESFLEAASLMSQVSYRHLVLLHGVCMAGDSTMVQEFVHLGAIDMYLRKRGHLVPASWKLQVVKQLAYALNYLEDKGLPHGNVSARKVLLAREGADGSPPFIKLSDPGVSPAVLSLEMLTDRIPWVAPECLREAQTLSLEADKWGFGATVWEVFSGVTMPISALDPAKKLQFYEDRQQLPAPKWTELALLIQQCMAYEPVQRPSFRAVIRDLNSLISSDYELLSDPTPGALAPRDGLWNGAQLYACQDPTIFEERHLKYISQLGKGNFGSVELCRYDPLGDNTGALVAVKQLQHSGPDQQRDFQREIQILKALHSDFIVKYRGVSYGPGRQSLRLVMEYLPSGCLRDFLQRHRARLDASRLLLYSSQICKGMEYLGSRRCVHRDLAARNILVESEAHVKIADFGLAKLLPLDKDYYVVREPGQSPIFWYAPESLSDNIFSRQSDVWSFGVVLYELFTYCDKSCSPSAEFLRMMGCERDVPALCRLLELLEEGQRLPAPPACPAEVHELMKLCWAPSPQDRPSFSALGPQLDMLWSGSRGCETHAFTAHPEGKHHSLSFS

[13] = biological target: Tyrosine-protein kinase Lck (Homo sapiens, UniProt P06239); assay: Inhibition of LCK (unknown origin)
[14] = biological target: Diacylglycerol kinase zeta (Homo sapiens, UniProt Q13574); assay: Inhibition of DAGK zeta (unknown origin)
[15] = biological target: Inhibitor of nuclear factor kappa-B kinase subunit alpha (Homo sapiens, UniProt O15111); assay: Inhibition of IKK1 (unknown origin)
[16] = biological target: Phosphatidylinositol 4-kinase type 2-alpha (Homo sapiens, UniProt Q9BTU6); assay: Inhibition of PI4K2A (unknown origin)
Sequence of Phosphatidylinositol 4-kinase type 2-alpha (Q9BTU6 whole entry): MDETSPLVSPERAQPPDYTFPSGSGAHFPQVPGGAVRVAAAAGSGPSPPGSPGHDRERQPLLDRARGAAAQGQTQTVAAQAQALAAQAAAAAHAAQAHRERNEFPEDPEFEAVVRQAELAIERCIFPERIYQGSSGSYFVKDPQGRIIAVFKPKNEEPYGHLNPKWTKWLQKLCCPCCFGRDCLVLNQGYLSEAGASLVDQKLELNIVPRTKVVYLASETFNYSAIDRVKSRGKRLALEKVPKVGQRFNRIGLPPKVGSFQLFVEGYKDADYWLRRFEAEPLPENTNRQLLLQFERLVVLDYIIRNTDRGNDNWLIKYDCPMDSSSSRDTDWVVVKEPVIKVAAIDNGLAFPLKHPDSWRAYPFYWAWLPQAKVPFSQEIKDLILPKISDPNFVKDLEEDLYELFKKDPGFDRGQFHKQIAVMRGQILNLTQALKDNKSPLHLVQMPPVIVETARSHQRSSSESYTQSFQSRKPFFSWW

[17] = biological target: Phosphatidylinositol 4-kinase alpha (Homo sapiens, UniProt P42356); assay: Inhibition of PIK4A (unknown origin)
Sequence of Phosphatidylinositol 4-kinase alpha (P42356 whole entry): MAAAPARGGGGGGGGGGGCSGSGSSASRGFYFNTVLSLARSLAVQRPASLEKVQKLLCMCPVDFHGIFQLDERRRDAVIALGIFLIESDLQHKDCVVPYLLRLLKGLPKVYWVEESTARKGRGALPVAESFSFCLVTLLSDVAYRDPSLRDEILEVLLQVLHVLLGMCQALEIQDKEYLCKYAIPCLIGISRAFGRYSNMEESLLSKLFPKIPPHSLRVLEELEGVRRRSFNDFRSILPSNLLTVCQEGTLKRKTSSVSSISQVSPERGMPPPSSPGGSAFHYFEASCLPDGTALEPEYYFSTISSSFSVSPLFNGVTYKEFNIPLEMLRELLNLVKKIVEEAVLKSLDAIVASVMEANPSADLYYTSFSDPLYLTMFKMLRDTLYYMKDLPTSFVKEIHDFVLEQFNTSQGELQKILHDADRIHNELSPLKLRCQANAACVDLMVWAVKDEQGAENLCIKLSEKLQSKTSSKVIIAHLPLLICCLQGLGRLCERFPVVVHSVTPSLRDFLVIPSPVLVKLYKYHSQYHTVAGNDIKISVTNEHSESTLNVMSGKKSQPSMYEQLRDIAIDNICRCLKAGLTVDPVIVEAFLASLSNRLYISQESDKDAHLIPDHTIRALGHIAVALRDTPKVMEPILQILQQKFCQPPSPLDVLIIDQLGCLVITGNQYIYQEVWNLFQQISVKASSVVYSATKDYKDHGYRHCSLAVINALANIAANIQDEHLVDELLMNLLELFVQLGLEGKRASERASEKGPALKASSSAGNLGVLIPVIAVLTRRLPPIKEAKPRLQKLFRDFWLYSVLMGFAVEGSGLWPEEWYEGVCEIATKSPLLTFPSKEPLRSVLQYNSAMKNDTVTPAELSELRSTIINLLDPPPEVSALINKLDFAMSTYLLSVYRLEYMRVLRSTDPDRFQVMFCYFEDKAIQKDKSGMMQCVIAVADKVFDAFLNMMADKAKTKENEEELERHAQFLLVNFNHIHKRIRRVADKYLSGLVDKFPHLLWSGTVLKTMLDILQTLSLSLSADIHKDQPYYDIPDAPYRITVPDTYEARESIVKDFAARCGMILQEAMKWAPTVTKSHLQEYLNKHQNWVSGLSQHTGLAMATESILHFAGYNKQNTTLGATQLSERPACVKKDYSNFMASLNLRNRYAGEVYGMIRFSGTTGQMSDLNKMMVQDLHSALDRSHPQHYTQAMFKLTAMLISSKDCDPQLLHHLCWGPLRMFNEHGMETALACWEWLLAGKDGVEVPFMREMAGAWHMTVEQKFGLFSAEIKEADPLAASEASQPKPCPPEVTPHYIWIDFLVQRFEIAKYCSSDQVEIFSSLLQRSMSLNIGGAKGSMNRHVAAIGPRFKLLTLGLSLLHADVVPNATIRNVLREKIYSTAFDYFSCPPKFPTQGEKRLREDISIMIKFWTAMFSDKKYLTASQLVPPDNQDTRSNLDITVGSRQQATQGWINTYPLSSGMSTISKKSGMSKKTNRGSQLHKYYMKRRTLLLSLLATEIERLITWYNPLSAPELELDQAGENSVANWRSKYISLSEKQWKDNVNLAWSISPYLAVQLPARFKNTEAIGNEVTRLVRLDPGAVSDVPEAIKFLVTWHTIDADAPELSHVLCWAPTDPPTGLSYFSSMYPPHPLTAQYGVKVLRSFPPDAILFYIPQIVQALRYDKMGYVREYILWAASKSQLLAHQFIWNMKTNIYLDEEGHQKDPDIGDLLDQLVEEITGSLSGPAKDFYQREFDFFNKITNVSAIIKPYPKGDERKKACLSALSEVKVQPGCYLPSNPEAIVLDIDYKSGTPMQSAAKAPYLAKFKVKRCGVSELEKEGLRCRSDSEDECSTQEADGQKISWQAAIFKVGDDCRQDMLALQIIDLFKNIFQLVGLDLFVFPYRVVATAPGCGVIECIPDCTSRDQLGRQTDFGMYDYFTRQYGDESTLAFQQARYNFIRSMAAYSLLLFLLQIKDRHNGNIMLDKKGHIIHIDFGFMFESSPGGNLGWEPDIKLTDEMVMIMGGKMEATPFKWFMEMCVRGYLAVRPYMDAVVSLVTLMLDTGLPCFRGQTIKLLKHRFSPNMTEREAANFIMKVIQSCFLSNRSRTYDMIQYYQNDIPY

[18] = biological target: Mitogen-activated protein kinase 14 (Homo sapiens, UniProt Q16539); assay: Inhibition of P38alpha (unknown origin)
Sequence of Mitogen-activated protein kinase 14 (Q16539 whole entry): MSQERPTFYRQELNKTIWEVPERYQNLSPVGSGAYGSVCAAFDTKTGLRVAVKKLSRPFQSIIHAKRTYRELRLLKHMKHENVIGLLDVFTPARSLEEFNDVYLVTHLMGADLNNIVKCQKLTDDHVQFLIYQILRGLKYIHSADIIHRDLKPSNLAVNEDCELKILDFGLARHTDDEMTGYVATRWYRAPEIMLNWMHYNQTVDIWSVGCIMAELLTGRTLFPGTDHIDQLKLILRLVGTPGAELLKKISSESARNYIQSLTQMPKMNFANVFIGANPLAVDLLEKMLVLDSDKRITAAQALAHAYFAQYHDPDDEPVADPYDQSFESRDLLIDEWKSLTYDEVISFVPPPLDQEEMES

[19] = Fraction unbound in Brown Norway rat acute OVA model of TH2-driven lung inflammation at 3 mg/kg, po pretreated for 30 mins followed by OVA challenge measured 1 hr post dose by HPLC analysis; assay type: ADME, organism-based; conditions: in vivo
Summary of the method: (§3)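 Unbound concentration at 1 h post-dose estimated by an internal algorithm from binding to HPLC columns coated with HSA and α-glycoprotein.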

[20] = Fraction unbound in Brown Norway rat acute OVA model of TH2-driven lung inflammation at 9 mg/kg, po pretreated for 30 mins followed by OVA challenge measured 1 hr post dose by HPLC analysis; assay type: ADME, organism-based; conditions: in vivo; summary of the method: as §3
[21] = biological target: T1, Phosphatidylinositol 4,5-bisphosphate 3-kinase catalytic subunit delta isoform (Homo sapiens, UniProt O00329)
T1 sequence (O00329 whole entry): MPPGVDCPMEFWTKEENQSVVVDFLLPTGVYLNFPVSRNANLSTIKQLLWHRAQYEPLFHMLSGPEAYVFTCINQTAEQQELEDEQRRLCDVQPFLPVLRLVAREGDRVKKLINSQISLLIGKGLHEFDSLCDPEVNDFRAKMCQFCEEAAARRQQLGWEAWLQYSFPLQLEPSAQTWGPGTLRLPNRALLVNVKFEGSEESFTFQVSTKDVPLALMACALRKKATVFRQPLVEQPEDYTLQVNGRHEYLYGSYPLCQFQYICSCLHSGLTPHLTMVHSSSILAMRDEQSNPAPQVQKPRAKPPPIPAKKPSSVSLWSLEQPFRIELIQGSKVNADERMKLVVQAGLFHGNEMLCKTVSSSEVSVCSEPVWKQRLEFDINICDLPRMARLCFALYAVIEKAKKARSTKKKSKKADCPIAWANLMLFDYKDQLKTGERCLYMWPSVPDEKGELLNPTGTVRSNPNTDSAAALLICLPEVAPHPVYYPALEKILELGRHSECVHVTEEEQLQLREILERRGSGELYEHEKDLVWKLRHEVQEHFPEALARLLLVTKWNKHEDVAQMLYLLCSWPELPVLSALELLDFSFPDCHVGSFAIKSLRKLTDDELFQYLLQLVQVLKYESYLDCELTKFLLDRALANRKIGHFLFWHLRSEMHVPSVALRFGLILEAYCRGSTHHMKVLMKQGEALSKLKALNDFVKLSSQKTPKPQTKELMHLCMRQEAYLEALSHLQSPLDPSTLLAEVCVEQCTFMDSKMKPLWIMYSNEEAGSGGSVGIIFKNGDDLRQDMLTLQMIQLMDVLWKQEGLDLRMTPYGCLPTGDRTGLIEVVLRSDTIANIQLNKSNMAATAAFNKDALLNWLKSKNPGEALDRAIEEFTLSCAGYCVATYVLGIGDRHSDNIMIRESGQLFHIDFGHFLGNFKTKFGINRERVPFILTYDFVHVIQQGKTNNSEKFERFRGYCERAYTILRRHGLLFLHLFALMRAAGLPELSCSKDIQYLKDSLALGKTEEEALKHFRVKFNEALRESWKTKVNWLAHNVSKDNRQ

Q: Which Ratio IC50 [1] does the source give for `COc1ncc(-c2cc3c(c(NC(=O)CN4CCOCC4)c2)COC3)cc1NS(C)(=O)=O` here?
A: Its Ratio IC50 is 25.

Q: What about the Ratio IC50 [2] of the same compound?
A: Its Ratio IC50 is 50.

Q: What about the CLH [3] of the same compound?
A: The CLH was < 0.5 mL/min/g.

Q: What about the AUC [4] of the same compound?
A: Its AUC is 673 ng·h/mL.

Q: What about the Activity [5] of the same compound?
A: The Activity was “Active”.

Q: What about the Activity [6] of the same compound?
A: The Activity was “inactive”.

Q: What about the half-life [7] of the same compound?
A: The half-life was 10.6 h.

Q: And the IC50 [8]?
A: The IC50 was > 10 µM.

Q: What about the IC50 [9] of the same compound?
A: The IC50 was > 10 µM.

Q: And the IC50 [10]?
A: Its IC50 is > 10 µM.

Q: What about the IC50 [11] of the same compound?
A: Its IC50 is > 10 µM.

Q: What about the IC50 [12] of the same compound?
A: Its IC50 is > 10 µM.

Q: And the IC50 [13]?
A: Its IC50 is > 10 µM.

Q: And the IC50 [14]?
A: Its IC50 is > 10 µM.

Q: And the IC50 [15]?
A: The IC50 was > 10 µM.

Q: And the IC50 [16]?
A: The IC50 was > 10 µM.

Q: And the IC50 [17]?
A: The IC50 was > 10 µM.

Q: What about the IC50 [18] of the same compound?
A: Its IC50 is > 10 µM.

Q: And the “Drug uptake(free)” value [19]?
A: The value was 0.032 µM.

Q: What about the “Drug uptake(free)” value [20] of the same compound?
A: Its value is 0.22 µM.

Q: What about the IC50 [21] of the same compound?
A: The IC50 was 0.158 µM.
